PMC10204345 (European Journal of Medicinal Chemistry, 2023)
Read-outs that look alike come from different tables or passages of the source.

Legend:
SARS-CoV-2 3CL^pro = SARS-CoV-2 3CL^pro (Severe acute respiratory syndrome coronavirus 2, UniProt P0DTD1); type: biochemical
[1] = Microsomal stability assay, human; type: in vitro ADME; settings: microsomes, pH 7.41
Procedure, shortened: (§1)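 Liver microsomes in 100 mM potassium buffer with 5 mM MgCl₂, pH 7.41; test compound at 1 μM. Compound-microsome spiking mix (1.5 μM compound, 0.75 mg/mL microsomes) pre-incubated at 37 °C for 5 min, then started with NADPH (6 mM stock). Sampled at 0, 5, 15, 30 and 45 min, quenched with acetonitrile containing internal standard, centrifuged; supernatant diluted in water for LC/MS.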

[2] = Microsomal stability assay, mouse; type: in vitro ADME; settings: microsomes, pH 7.41
Procedure, shortened: as §1

[3] = Single-dose pharmacokinetics in ICR mice; type: in vivo; settings: single-dose oral administration 20 mg/kg
Procedure, shortened: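 Mice randomly split into IV and PO groups, three per group; single dose 10 mg/kg IV or 20 mg/kg oral. After oral dosing, blood taken at 0.25, 0.5, 1, 2, 4, 6, 8 and 24 h. Plasma (20 μL) protein-precipitated with methanol containing 100 ng/mL internal standard, vortexed, centrifuged at 18000g for 10 min, analysed by LC-MS/MS. AUC(0-t) derived by pharmacokinetic modelling.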

Structure (SMILES) | decrease of 3CL^pro inhibitory activity compared to 11b (SARS-CoV-2 3CL^pro) | half-life at 0.75 h, 1 µM [1] | half-life at 0.75 h, 1 µM [2] | other results
CC(C)(C)OC(=O)N[C@H](C(=O)N1[C@@H]2CC[C@@H](C2)[C@H]1C(=O)N[C@@H](C[C@@H]1CCNC1=O)C(=O)c1nc2ccccc2s1)C(C)(C)C [11a, tert-butyl ((S)-1-((1R,3S,4S)-3-(((S)-1-(benzo[d]thiazol-2-yl)-1-oxo-3-((S)-2-oxopyrrolidin-3-yl)propan-2-yl)carbamoyl)-2-azabicyclo[2.2.1]heptan-2-yl)-3,3-dimethyl-1-oxobutan-2-yl)carbamate] | 45 folds | – | – | –
CC(C)(C)[C@H](NC(=O)C(F)(F)F)C(=O)N1[C@@H]2CC[C@@H](C2)[C@H]1C(=O)N[C@@H](C[C@@H]1CCNC1=O)C(=O)c1nc2ccccc2s1 [11b, (1R,3S,4S)-N-((S)-1-(benzo[d]thiazol-2-yl)-1-oxo-3-((S)-2-oxopyrrolidin-3-yl)propan-2-yl)-2-((S)-3,3-dimethyl-2-(2,2,2-trifluoroacetamido)butanoyl)-2-azabicyclo[2.2.1]heptane-3-carboxamide] | – | 11.6 min | 7.74 min | –
CC(C)(F)C(=O)N[C@H](C(=O)N1[C@@H]2CC[C@@H](C2)[C@H]1C(=O)N[C@@H](C[C@@H]1CCNC1=O)C(=O)c1nc2ccccc2s1)C(C)(C)C [11c, (1R,3S,4S)-N-((S)-1-(benzo[d]thiazol-2-yl)-1-oxo-3-((S)-2-oxopyrrolidin-3-yl)propan-2-yl)-2-((S)-2-(2-fluoro-2-methylpropanamido)-3,3-dimethylbutanoyl)-2-azabicyclo[2.2.1]heptane-3-carboxamide] | – | 18 min | 4.82 min | decrease of 3CL^pro inhibitory activity compared to 11b (SARS-CoV-2 3CL^pro; ratio of IC50 to that of 11b): 11 folds
[2H]C([2H])([2H])C(=O)N[C@H](C(=O)N1[C@@H]2CC[C@@H](C2)[C@H]1C(=O)N[C@@H](C[C@@H]1CCNC1=O)C(=O)c1nc2ccccc2s1)C(C)(C)C [11d, (1R, 3S, 4S)-2-((S)-2-(acetamido-2,2,2-d3)-3,3-dimethylbutanoyl) -N-((S)-1-(benzo[d]thiazol-2-yl)-1-oxo-3-((S)-2-oxopyrrolidin-3-yl)propan-2-yl)-2-azabicyclo [2.2.1] heptane-3-carboxamide] | 5 folds | 42.2 min | 33.8 min | –
CC(C)(C)[C@H](NS(=O)(=O)C(F)(F)F)C(=O)N1[C@@H]2CC[C@@H](C2)[C@H]1C(=O)N[C@@H](C[C@@H]1CCNC1=O)C(=O)c1nc2ccccc2s1 [11e, (1R, 3S, 4S)-N-((S)-1-(benzo[d]thiazol-2-yl)-1-oxo-3-((S)-2-oxopyrrolidin-3-yl)propan-2-yl)-2-((S)-3,3-dimethyl-2-((trifluoromethyl)sulfonamido)butanoyl)-2-azabicyclo [2.2.1] heptane-3-carboxamide] | 8 folds | – | – | half-life at 1 μM [1]: > 120 min; half-life at 1 μM [2]: > 120 min; AUC(0-t) higher than that of 11b [3]: 2.4 times; AUC(0-t) higher than that of nirmatrelvir [3]: 5 times
CN(C)S(=O)(=O)N[C@H](C(=O)N1[C@@H]2CC[C@@H](C2)[C@H]1C(=O)N[C@@H](C[C@@H]1CCNC1=O)C(=O)c1nc2ccccc2s1)C(C)(C)C [11f, (1R, 3S, 4S)-N-((S)-1-(benzo[d]thiazol-2-yl)-1-oxo-3-((S)-2-oxopyrrolidin-3-yl)propan-2-yl)-2-((S)-2-((N,N-dimethylsulfamoyl)amino)-3,3-dimethylbutanoyl)-2-azabicyclo [2.2.1] heptane-3-carboxamide] | – | 3.25 min | 0.85 min | –
CC(C)(C)OC[C@H](NS(=O)(=O)C(F)(F)F)C(=O)N1[C@@H]2CC[C@@H](C2)[C@H]1C(=O)N[C@@H](C[C@@H]1CCNC1=O)C(=O)c1nc2ccccc2s1 [11g, (1R, 3S, 4S)-N-((S)-1-(benzo[d]thiazol-2-yl)-1-oxo-3-((S)-2-oxopyrrolidin-3-yl)propan-2-yl)-2-(O-(tert-butyl)-N-((trifluoromethyl)sulfonyl)-L-seryl)-2-azabicyclo [2.2.1] heptane-3-carboxamide] | – | – | – | decrease of enzyme activity compared to 11e (SARS-CoV-2 3CL^pro): 3 times
COc1ccc(C[C@H](NS(=O)(=O)C(F)(F)F)C(=O)N2[C@@H]3CC[C@@H](C3)[C@H]2C(=O)N[C@@H](C[C@@H]2CCNC2=O)C(=O)c2nc3ccccc3s2)cc1 [11h, (1R, 3S, 4S)-N-((S)-1-(benzo[d]thiazol-2-yl)-1-oxo-3-((S)-2-oxopyrrolidin-3-yl)propan-2-yl)-2-((S)-3-(4-methoxyphenyl)-2-((trifluoromethyl)sulfonamido)propanoyl)-2-azabicyclo [2.2.1] heptane-3-carboxamide] | – | – | – | decrease of enzyme activity compared to 11e (SARS-CoV-2 3CL^pro): 6 times
CC(C)(C)[C@H](NC(=O)C(F)(F)F)C(=O)N1C[C@H]2[C@@H]([C@H]1C(=O)N[C@H](C#N)C[C@@H]1CCNC1=O)C2(C)C [nirmatrelvir, reference compound] | – | 35.5 min | 17.7 min | –
